# Compound activity from PubChem BioAssay.
# Sampled rows, rich in hits. Any-hit rate of the full collection: about 5.8%.
# Pf Dd2 inh – blocks growth of Plasmodium falciparum Dd2 parasites; actives 2.3% (n = 94,000); P. falciparum Dd2 growth, SYBR Green, 72 h; stronger effect = lower value; activity change, % at 10 µM; AID 1159554; in the data active means activity change below about -80%
# Tcruzi prolif – inhibitors of T. cruzi proliferation | actives 5.9% (n = 77,000) | T. cruzi beta-gal in NIH3T3, GalScreen luminescence, 90 h | AID 624255 | inhibition, % at 8.34 µM;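 active means mean inhibition above about 93%, with at least 55% of replicates each passing it, limit read from the data, passing the limit was not always enough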
# IDH1 R132H inh – blocks human IDH1 R132H reductase activity; diaphorase/resazurin fluorescence, 60 min; inhibition, % at 10 µM; actives 0.18% (n = 70,000); AID 624101; in the data active means inhibition above about 34%
# Target sequence (O75874 whole entry R132H): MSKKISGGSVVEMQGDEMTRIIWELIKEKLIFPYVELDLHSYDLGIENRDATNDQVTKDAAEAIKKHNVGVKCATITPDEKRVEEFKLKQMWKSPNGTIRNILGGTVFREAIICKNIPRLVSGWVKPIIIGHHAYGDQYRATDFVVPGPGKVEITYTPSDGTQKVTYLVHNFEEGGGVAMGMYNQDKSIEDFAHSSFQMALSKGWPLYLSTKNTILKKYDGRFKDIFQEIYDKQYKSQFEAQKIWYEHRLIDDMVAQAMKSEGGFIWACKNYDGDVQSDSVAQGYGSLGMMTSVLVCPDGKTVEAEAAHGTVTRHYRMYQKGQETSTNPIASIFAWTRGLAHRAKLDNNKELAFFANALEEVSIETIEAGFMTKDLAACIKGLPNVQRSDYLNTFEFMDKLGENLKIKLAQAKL
# KDM4C inh – inhibitors of human demethylase GASC-1 KDM4C. AID 720574. Q9H3R0. inhibition, % at 12.5 µM. actives 0.15% (n = 96,000). GST-KDM4C 2-372, H3K9me3 peptide, LANCE TR-FRET;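 active means mean replicate inhibition above about 25%, with at least 55% of replicates also reaching it, limit read from the data, passing the limit was not always enough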
#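 System: N-terminal GST-fused human GASC-1 (KDM4C) fragment, residues 2-372 / Amount: 10 nM GST-KDM4C in enzyme reaction / Also added: H3K9me3 peptide with Fe(II)/2OG / Times: 30 min demethylation and 1 h detection at room temperature / Signal: LANCE TR-FRET / Read-out basis: Fall in 671/618 emission ratio as inhibition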
# A number is an active result; – = inactive; ? = inconclusive; · = no result shown.
SMILES,Pf Dd2 inh,Tcruzi prolif,IDH1 R132H inh,KDM4C inh
COC(=O)[C@@H]1[C@@H](CO)[C@@H]2Cn3c(cccc3=O)[C@@H]2N1CC1CCOCC1,·,–,·,–
COc1ccc2c3c([nH]c2c1)[C@@H](CO)N(Cc1ccccc1F)CC31CN(C(=O)C2CCC2)C1,-92,·,·,–
CC(C)CC#Cc1ccc2c(c1)O[C@H](CN(C)C(=O)Cc1ccncc1)[C@@H](C)CN([C@@H](C)CO)S2(=O)=O,–,?,–,–
C[C@H](CO)N1C[C@H](C)[C@H](CN(C)Cc2ccc(F)cc2)Oc2cc(C#CCN(C)C)ccc2S1(=O)=O,–,–,–,42
Cc1ccc(S(=O)(=O)N(C)C[C@@H]2OCCCC[C@@H](C)Oc3ccc(NC(=O)Nc4ccc5c(c4)OCO5)cc3C(=O)N([C@@H](C)CO)C[C@@H]2C)cc1,-83,·,·,–
COc1ccc(NC(=O)Nc2ccc3c(c2)C(=O)N([C@H](C)CO)C[C@H](C)[C@@H](CN(C)CC2CC2)OCCCC[C@H](C)O3)cc1,-84,–,·,–
Cc1ccc(NC(=O)Nc2ccc3c(c2)C(=O)N(C)[C@@H]2CC[C@@H](CC(=O)O)O[C@H]2CO3)cc1,–,–,·,–
O=C(CN1CCOCC1)N1CC[C@@H]2[C@@H](CO)Nc3ccc(-c4ccccc4F)cc3[C@@H]21,–,–,·,–
CC(C)C#Cc1ccc2c(c1)O[C@@H](CN(C)C)[C@@H](C)CN([C@H](C)CO)S2(=O)=O,–,·,75,60
C[C@@H]1CCCCO[C@H](CN(C)C(=O)Nc2ccccc2)[C@H](C)CN([C@@H](C)CO)C(=O)c2cc(NS(=O)(=O)c3ccccc3)ccc2O1,-84,·,·,–
O=C(Nc1ccccc1)N1C[C@@H]2N[C@H](C1)[C@@H]2c1ccc(/C=C/c2ccccc2)cc1,-89,·,·,–
CC(C)CC#Cc1ccc2c(c1)O[C@@H](CN(C)Cc1cccc(F)c1)[C@H](C)CN([C@H](C)CO)S2(=O)=O,-92,–,–,–
Cc1ccc(-c2ccc([C@H]3[C@H]4CN(C(=O)Nc5cccc(F)c5)CCCCN4[C@H]3CO)cc2)cc1,–,–,·,–
C[C@@H]1CCCCO[C@H](CN(C)C(=O)c2ccccc2)[C@H](C)CN([C@H](C)CO)C(=O)c2cc(NS(=O)(=O)c3ccc(Cl)cc3)ccc2O1,–,–,–,–
C[C@@H]1CN([C@@H](C)CO)C(=O)c2c(c3ccccc3n2C)-c2ccccc2CO[C@@H]1CN(C)Cc1cccc(F)c1,-86.4,·,·,–
Cc1noc(C)c1S(=O)(=O)Nc1ccc2c(c1)C(=O)N([C@H](C)CO)C[C@@H](C)[C@@H](CN(C)C(=O)Nc1ccc(F)cc1)OCCCC[C@@H](C)O2,-84.8,–,·,–
COc1ccc(NC(=O)Nc2ccc3c(c2)C(=O)N([C@H](C)CO)C[C@@H](C)[C@@H](CN(C)CC2CCCCC2)OCCCC[C@@H](C)O3)cc1,-81,–,–,–
COc1ccc(S(=O)(=O)N(C)C[C@H]2OCCCC[C@H](C)Oc3ccc(NC(=O)CCCN(C)C)cc3C(=O)N([C@H](C)CO)C[C@H]2C)cc1,–,–,·,45
O=C(N[C@@H]1C=C[C@@H](CC(=O)N2CCCCC2)O[C@@H]1CO)c1cccc(F)c1,–,–,–,–
C[C@H]1CN([C@@H](C)CO)C(=O)c2c(c3ccccc3n2C)-c2ccccc2CO[C@H]1CN(C)Cc1cccc(C(=O)O)c1,–,–,·,–
CC(=O)N(C)C[C@@H]1Oc2cc(C#CC3CCCC3)ccc2S(=O)(=O)N([C@@H](C)CO)C[C@@H]1C,–,–,·,–
C[C@@H]1CN([C@@H](C)CO)C(=O)c2cccc(NC(=O)c3cnccn3)c2O[C@@H]1CN(C)Cc1ccc(-c2ccccc2)cc1,-87,–,·,–
Cc1ccc(S(=O)(=O)N(C)C[C@@H]2OCCCC[C@H](C)Oc3ccc(NC(=O)C4CCCCC4)cc3C(=O)N([C@@H](C)CO)C[C@@H]2C)cc1,–,–,–,–
COc1ccc(C#Cc2ccc3c(c2)[C@@H]2[C@@H](CCN2C(=O)C2CCCC2)[C@H](CO)N3)cc1,-84.2,·,·,–
C[C@H]1CCCCO[C@H](CN(C)C(=O)Nc2ccc3c(c2)OCO3)[C@@H](C)CN([C@@H](C)CO)C(=O)c2cc(NC(=O)Nc3cccc4ccccc34)ccc2O1,–,–,·,–
C[C@@H]1CN([C@@H](C)CO)C(=O)c2cc(NC(=O)Nc3ccc4c(c3)OCO4)ccc2O[C@@H](C)CCCCO[C@@H]1CN(C)Cc1ccc2c(c1)OCO2,?,·,–,–
C[C@H](O)C#Cc1cnc2c(c1)C(=O)N([C@@H](C)CO)C[C@@H](C)[C@@H](CN(C)C(=O)Cc1ccncc1)O2,-95,·,–,–
Cc1ccc(S(=O)(=O)N(C)C[C@H]2OCCCC[C@@H](C)Oc3ccc(NS(=O)(=O)c4cn(C)cn4)cc3C(=O)N([C@@H](C)CO)C[C@H]2C)cc1,–,–,·,–
COc1ccc2c3c([nH]c2c1)[C@@H](CO)N(Cc1nccs1)CC31CCN(Cc2nccs2)CC1,-90,·,·,–
CCCNC(=O)N1CC2(CN(C(=O)C3CCC3)C2)c2c([nH]c3cc(OC)ccc23)[C@H]1CO,-85,·,·,–
